Measured values from ChEMBL document CHEMBL2346534, “Design, synthesis and in vitro anti-proliferative activity of 4,6-quinazolinediamines as potent EGFR-TK inhibitors” (Eur J Med Chem, 2013).

Legend:
MDA-MB-435 = assay: Cytotoxicity against human MDA-MB-435 cells assessed as cell growth at 10^-5 M after 48 hrs by SRB assay; assay type: functional; conditions: MDA-MB-435, 48 h, read-out: Activity
Method in brief: (§1)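 NCI 60 single-dose screen at 10^-5 M. Cells in RPMI 1640 with 5% FBS and 2 mM L-glutamine, preincubated 24 h at 37 °C/5% CO2. Drug from DMSO stock, then 48 h exposure. TCA fixation, SRB staining, absorbance at 515 nm. Result given as percent growth of treated cells relative to untreated control.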

SK-MEL-28 = assay: Cytotoxicity against human SK-MEL-28 cells assessed as cell growth at 10^-5 M after 48 hrs by SRB assay; assay type: functional; conditions: SK-MEL-28, 48 h, read-out: Activity
Method in brief: (§2)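 NCI 60-panel single-dose primary screen at 10^-5 M. Cells are grown in RPMI 1640 with 5% FBS and 2 mM L-glutamine and preincubated 24 h at 37 °C. Drug exposure is 48 h. Cells are TCA-fixed, stained with SRB and absorbance is read at 515 nm. Results are reported as percent growth of treated cells versus untreated controls, corrected using time-zero plates.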

BT-549 = assay: Cytotoxicity against human BT549 cells assessed as cell growth at 10^-5 M after 48 hrs by SRB assay; assay type: functional; conditions: BT-549, 48 h, read-out: Activity; method in brief: as §1
ACHN = assay: Cytotoxicity against human ACHN cells assessed as cell growth at 10^-5 M after 48 hrs by SRB assay; assay type: functional; conditions: read-out: Activity; method in brief: as §1
UO-31 = assay: Cytotoxicity against human UO31 cells assessed as cell growth at 10^-5 M after 48 hrs by SRB assay; assay type: functional; conditions: UO-31, 48 h, read-out: Activity
Method in brief: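 NCI primary single-dose screen at 10^-5 M. Cells grown in RPMI 1640 with 5% FBS and 2 mM L-glutamine, given 24 h before drug addition, then 48 h exposure at 37 °C, 5% CO2. Cells TCA-fixed, stained with SRB, read at 515 nm. Reported as percent growth of treated cells relative to untreated controls.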

OVCAR-3 = assay: Cytotoxicity against human OVCAR3 cells assessed as cell growth at 10^-5 M after 48 hrs by SRB assay; assay type: functional; conditions: OVCAR-3, 48 h, read-out: Activity; method in brief: as §2
[1] = target: Epidermal growth factor receptor (Homo sapiens, UniProt P00533); conditions: at 10 µM;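 note: EGFR tyrosine kinase activity on a poly(Glu,Tyr) substrate, read out by Kinase-Glo Plus luminescence after a 40 min reaction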
SNB-19 = assay: Cytotoxicity against human SNB19 cells assessed as cell growth at 10^-5 M after 48 hrs by SRB assay; assay type: functional; conditions: SNB-19, 48 h, read-out: Activity; method in brief: as §2
NCI-H522 = assay: Cytotoxicity against human NCI-H522 cells assessed as cell growth at 10^-5 M after 48 hrs by SRB assay; assay type: functional; conditions: NCI-H522, 48 h, read-out: Activity; method in brief: as §2
RXF 393 = assay: Cytotoxicity against human RXF393 cells assessed as cell growth at 10^-5 M after 48 hrs by SRB assay; assay type: functional; conditions: RXF 393, 48 h, read-out: Activity; method in brief: as §2
MOLT-4 = assay: Cytotoxicity against human MOLT4 cells assessed as cell growth at 10^-5 M after 48 hrs by SRB assay; assay type: functional; conditions: MOLT-4, 48 h, read-out: Activity; method in brief: as §2
MDA-MB-468 = assay: Cytotoxicity against human MDA-MB-468 cells assessed as cell growth at 10^-5 M after 48 hrs by SRB assay; assay type: functional; conditions: MDA-MB-468, 48 h, read-out: Activity; method in brief: as §2
SN12C = assay: Cytotoxicity against human SN12C cells assessed as cell growth at 10^-5 M after 48 hrs by SRB assay; assay type: functional; conditions: read-out: Activity; method in brief: as §2
OVCAR-8 = assay: Cytotoxicity against human OVCAR8 cells assessed as cell growth at 10^-5 M after 48 hrs by SRB assay; assay type: functional; conditions: OVCAR-8, 48 h, read-out: Activity; method in brief: as §2
OVCAR-5 = assay: Cytotoxicity against human OVCAR5 cells assessed as cell growth at 10^-5 M after 48 hrs by SRB assay; assay type: functional; conditions: OVCAR-5, 48 h, read-out: Activity; method in brief: as §2
RPMI-8226 = assay: Cytotoxicity against human RPMI8226 cells assessed as cell growth at 10^-5 M after 48 hrs by SRB assay; assay type: functional; conditions: RPMI-8226, 48 h, read-out: Activity; method in brief: as §2
NCI-H226 = assay: Cytotoxicity against human NCI-H226 cells assessed as cell growth at 10^-5 M after 48 hrs by SRB assay; assay type: functional; conditions: NCI-H226, 48 h, read-out: Activity; method in brief: as §2
MDA-MB-231 = assay: Cytotoxicity against human MDA-MB-231 cells assessed as cell growth at 10^-5 M after 48 hrs by SRB assay; assay type: functional; conditions: MDA-MB-231, 48 h, read-out: Activity; method in brief: as §1
HCT-116 = assay: Cytotoxicity against human HCT116 cells assessed as cell growth at 10^-5 M after 48 hrs by SRB assay; assay type: functional; conditions: HCT-116, 48 h, read-out: Activity; method in brief: as §1
NCI-H322M = assay: Cytotoxicity against human NCI-H322M cells assessed as cell growth at 10^-5 M after 48 hrs by SRB assay; assay type: functional; conditions: read-out: Activity; method in brief: as §2
HOP-62 = assay: Cytotoxicity against human HOP62 cells assessed as cell growth at 10^-5 M after 48 hrs by SRB assay; assay type: functional; conditions: HOP-62, 48 h, read-out: Activity; method in brief: as §1
SK-MEL-5 = assay: Cytotoxicity against human SK-MEL-5 cells assessed as cell growth at 10^-5 M after 48 hrs by SRB assay; assay type: functional; conditions: SK-MEL-5, 48 h, read-out: Activity; method in brief: as §2
SF-295 = assay: Cytotoxicity against human SF295 cells assessed as cell growth at 10^-5 M after 48 hrs by SRB assay; assay type: functional; conditions: SF-295, 48 h, read-out: Activity; method in brief: as §2
HL-60(TB) = assay: Cytotoxicity against human HL-60(TB) cells assessed as cell growth at 10^-5 M after 48 hrs by SRB assay; assay type: functional; conditions: HL-60, 48 h, read-out: Activity
Method in brief: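 NCI 60-panel single-dose screen. Cells were grown in RPMI 1640 with 5% FBS and 2 mM L-glutamine, preincubated 24 h, then exposed to compound at 10^-5 M (from DMSO stock) for 48 h at 37 °C, 5% CO2. Settled suspension cells were TCA-fixed and SRB-stained, with absorbance read at 515 nm. The value is percent growth of treated versus untreated control cells.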

SNB-75 = assay: Cytotoxicity against human SNB75 cells assessed as cell growth at 10^-5 M after 48 hrs by SRB assay; assay type: functional; conditions: SNB-75, 48 h, read-out: Activity; method in brief: as §2
OVCAR-4 = assay: Cytotoxicity against human OVCAR4 cells assessed as cell growth at 10^-5 M after 48 hrs by SRB assay; assay type: functional; conditions: OVCAR-4, 48 h, read-out: Activity; method in brief: as §2
[2] = Cytotoxicity against human EKVX cells assessed as cell growth at 10^-5 M after 48 hrs by SRB assay; assay type: functional; conditions: read-out: Activity; method in brief: as §1
M14 = assay: Cytotoxicity against human M14 cells assessed as cell growth at 10^-5 M after 48 hrs by SRB assay; assay type: functional; conditions: M14, 48 h, read-out: Activity; method in brief: as §1
Malme-3M = assay: Cytotoxicity against human MALME-3M cells assessed as cell growth at 10^-5 M after 48 hrs by SRB assay; assay type: functional; conditions: read-out: Activity; method in brief: as §1
Hs-578T = assay: Cytotoxicity against human Hs578T cells assessed as cell growth at 10^-5 M after 48 hrs by SRB assay; assay type: functional; conditions: read-out: Activity; method in brief: as §1

Chain of Epidermal growth factor receptor (P00533 whole entry): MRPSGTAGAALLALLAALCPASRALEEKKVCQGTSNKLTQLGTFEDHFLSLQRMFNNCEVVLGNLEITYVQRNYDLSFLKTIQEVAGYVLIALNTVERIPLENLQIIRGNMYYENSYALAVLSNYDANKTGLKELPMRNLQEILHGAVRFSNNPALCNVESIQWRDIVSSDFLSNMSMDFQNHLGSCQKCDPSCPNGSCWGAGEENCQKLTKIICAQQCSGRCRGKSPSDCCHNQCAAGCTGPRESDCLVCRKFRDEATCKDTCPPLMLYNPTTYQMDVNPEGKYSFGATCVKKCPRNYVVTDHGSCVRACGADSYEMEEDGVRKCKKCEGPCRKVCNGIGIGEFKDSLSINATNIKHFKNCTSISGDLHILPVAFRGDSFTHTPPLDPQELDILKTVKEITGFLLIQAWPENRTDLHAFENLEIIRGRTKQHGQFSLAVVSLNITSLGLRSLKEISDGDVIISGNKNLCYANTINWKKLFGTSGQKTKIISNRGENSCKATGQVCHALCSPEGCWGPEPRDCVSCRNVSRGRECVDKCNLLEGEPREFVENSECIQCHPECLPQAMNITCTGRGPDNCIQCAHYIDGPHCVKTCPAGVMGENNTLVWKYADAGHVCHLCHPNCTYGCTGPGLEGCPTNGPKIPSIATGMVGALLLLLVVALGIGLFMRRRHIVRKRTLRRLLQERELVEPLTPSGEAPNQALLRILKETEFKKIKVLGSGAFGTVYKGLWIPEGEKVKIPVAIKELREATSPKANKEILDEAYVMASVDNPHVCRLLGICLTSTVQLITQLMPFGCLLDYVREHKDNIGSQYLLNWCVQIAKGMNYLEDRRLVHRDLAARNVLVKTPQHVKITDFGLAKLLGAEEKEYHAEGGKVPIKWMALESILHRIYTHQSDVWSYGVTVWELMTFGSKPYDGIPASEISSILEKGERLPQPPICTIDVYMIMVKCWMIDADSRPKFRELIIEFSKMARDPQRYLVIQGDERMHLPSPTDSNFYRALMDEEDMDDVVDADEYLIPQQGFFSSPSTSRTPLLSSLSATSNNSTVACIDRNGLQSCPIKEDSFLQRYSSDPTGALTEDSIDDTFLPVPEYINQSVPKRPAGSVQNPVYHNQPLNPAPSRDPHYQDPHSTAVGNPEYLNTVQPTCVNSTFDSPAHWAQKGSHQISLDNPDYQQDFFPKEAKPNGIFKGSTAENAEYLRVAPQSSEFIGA

SMILES | growth at 10 µM (MDA-MB-435) | growth at 10 µM (SK-MEL-28) | growth at 10 µM (BT-549) | growth at 10 µM (ACHN) | growth at 10 µM (UO-31) | growth at 10 µM (OVCAR-3) | inhibition [1] | growth at 10 µM (SNB-19) | growth at 10 µM (NCI-H522) | growth at 10 µM (RXF 393) | growth at 10 µM (MOLT-4) | growth at 10 µM (MDA-MB-468) | growth at 10 µM (SN12C) | growth at 10 µM (OVCAR-8) | growth at 10 µM (OVCAR-5) | growth at 10 µM (RPMI-8226) | growth at 10 µM (NCI-H226) | growth at 10 µM (MDA-MB-231) | growth at 10 µM (HCT-116) | growth at 10 µM (NCI-H322M) | also measured
C#Cc1cccc(Nc2ncnc3ccc(N/C=C(\C#N)C(=O)OCC)cc23)c1 | 92% | 103% | 99.6% | 63.1% | 58.6% | 78.7% | 95% | 85.1% | 86.3% | 92.9% | 87.5% | 40.4% | 97.1% | 94.8% | 89.5% | 101% | 89.8% | 97.2% | 103% | 52.3% | growth at 10 µM (HOP-62): 99.9%; growth at 10 µM (SK-MEL-5): 89.4%; growth at 10 µM (SF-295): 95.6%; growth at 10 µM (HL-60(TB)): 97.5%; growth at 10 µM (SNB-75): 92.5%; growth at 10 µM (OVCAR-4): 94%; growth at 10 µM [2]: 31.9%; growth at 10 µM (M14): 114%; growth at 10 µM (Malme-3M): 119%; growth at 10 µM (Hs-578T): 103%
NC(=O)Nc1ccc2ncnc(Nc3ccc(Cl)cc3)c2c1 | 97.8% | 106% | 92.4% | 47.4% | 58% | 74.2% | 100% | 78.6% | 66.2% | 93.7% | 71.2% | -7.15% | 81.9% | 89.5% | 83.6% | 101% | 99.8% | 89.3% | 96.4% | 18% | growth at 10 µM (HOP-62): 86.2%; growth at 10 µM (SK-MEL-5): 89.2%; growth at 10 µM (SF-295): 90.7%; growth at 10 µM (HL-60(TB)): 99.9%; growth at 10 µM (SNB-75): 95%; growth at 10 µM (OVCAR-4): 91.9%; growth at 10 µM [2]: 22.4%; growth at 10 µM (M14): 107%; growth at 10 µM (Malme-3M): 117%; growth at 10 µM (Hs-578T): 87.8%
NC(=O)Nc1ccc2ncnc(Nc3cccc(O)c3)c2c1 | 101% | 114% | 108% | 103% | 80.1% | 82.8% | 100% | 93.1% | 102% | 111% | 98.8% | 67.9% | 94.9% | 98.9% | 98.1% | 112% | 102% | 104% | 109% | 83.5% | growth at 10 µM (HOP-62): 92.8%; growth at 10 µM (SK-MEL-5): 101%; growth at 10 µM (SF-295): 98.1%; growth at 10 µM (HL-60(TB)): 105%; growth at 10 µM (SNB-75): 102%; growth at 10 µM (OVCAR-4): 112%; growth at 10 µM [2]: 82.6%; growth at 10 µM (M14): 102%; growth at 10 µM (Malme-3M): 121%; growth at 10 µM (Hs-578T): 105%
CCOC(=O)/C(C#N)=C\Nc1ccc2ncnc(Nc3ccc(Cl)cc3Cl)c2c1 | 75.7% | 109% | 89.6% | 62.9% | 42% | 67.6% | 92% | 86.4% | 95.8% | 77% | 58.8% | 56.4% | 89.5% | 87% | 82.2% | 79.5% | 99.8% | 85.2% | 92.9% | 75.7% | growth at 10 µM (HOP-62): 101%; growth at 10 µM (SK-MEL-5): 78.3%; growth at 10 µM (SF-295): 82.2%; growth at 10 µM (HL-60(TB)): 108%; growth at 10 µM (SNB-75): 91.3%; growth at 10 µM (OVCAR-4): 95.1%; growth at 10 µM [2]: 41.7%; growth at 10 µM (M14): 106%; growth at 10 µM (Malme-3M): 140%; growth at 10 µM (Hs-578T): 75.5%
